Measured values pooled from the literature.
Lines come from different studies, so protocols differ.
Target: Serine/threonine-protein kinase PAK 4 (PAK4, Homo sapiens, UniProt O96013)

Structure (SMILES) | observed | technique | concentration | remaining binding [%]
CC1CCCN1c1nccc(-c2cnn3ncccc23)n1 (stereo not shown) | binding | – | 1 µM | 100
O=C(N1CCS(=O)(=O)CC1)N1C[C@H](c2ccc(OC(F)(F)F)cc2)C[C@H](c2nc(C3CC3)no2)C1 | cell-free assay | competition with immobilised ligand | 1 µM | 100
CN(C)c1nccc(-c2cnc3ncccn23)n1 | binding | – | 1 µM | 88
Cc1nc(N2CC[C@@H](O)C2)ncc1-c1cc(C(F)(F)F)cc2[nH]ncc12 | cell-free assay | competition with immobilised ligand | 1 µM | 100
CN(C)c1ncc(F)c(-c2cnn3ncccc23)n1 | binding | – | 1 µM | 80
C[C@@H]1CN(c2ccc3ncc(-c4ccc5[nH]nc(C6CC6)c5c4)n3n2)C[C@H](C)O1 | binding | competition with immobilised ligand | 50 nM | 90
N[C@@H]1CCN(c2nccc(-c3cnn4ncccc34)n2)C1 | binding | – | 1 µM | 100
Nc1ncc2c(n1)-c1c([nH]c3ccc(C#CC4CC4)cc13)CCCC2 | binding | competition with immobilised ligand | 1 µM | 76
FC(F)(F)Oc1cccc(-c2cnc3ccc(-c4ccncc4)nn23)c1 | cell-free assay | competition with immobilised ligand | 5 µM | 47
C[C@@H](c1cccc(C#N)c1)n1cc(Cl)cc(C(N)=O)c1=N | cell-free assay | competition with immobilised ligand | 1 µM | 100
N#Cc1ccccc1CSc1nnc2c(n1)[nH]c1ccccc12 | binding | competition with immobilised ligand | 10 µM | 87
CCC(=O)N[C@@H]1CC[C@H](C(=O)N(C)c2ccc(-c3nc4ccccc4o3)cc2)C1 | cell-free assay | competition with immobilised ligand | 1 µM | 100
CN(C)c1nccc(-c2cnn3ncccc23)n1 | binding | – | 1 µM | 100
CCC(=N\O)/C(C)=C/c1ccc(F)cc1 | cell-free assay | competition with immobilised ligand | 1 µM | 100
O=C(c1ccc(Nc2ncc(Cl)c(-c3cc4ccccc4s3)n2)cc1)N1CCC(N2CCCC2)CC1 | binding | competition with immobilised ligand | 1 µM | 77
O=C(NCC1CCOCC1)c1n[nH]cc1NC(=O)c1c(F)cccc1F | binding | competition with immobilised ligand | 1 µM | 99
CNC(=O)Nc1ccc2c(c1)[C@@]1(CC2)OC(=O)N(CC(=O)N(Cc2ccc(F)cc2)[C@@H](C)C(F)(F)F)C1=O | cell-free assay | competition with immobilised ligand | 1 µM | 95
O=C(NCCCN1CCOCC1)c1ccc(Nc2nccc(-c3cc4ccccc4s3)n2)cc1 | binding | competition with immobilised ligand | 1 µM | 91
COc1cnc(Nc2cccc(S(N)(=O)=O)c2)nc1N1CCN(c2ccccc2)C(=O)C1 | binding | competition with immobilised ligand | 1 µM | 100
CN(CCCC(F)(F)F)c1nccc(-c2cnn3ncccc23)n1 | binding | – | 1 µM | 100
Cn1cc(Cl)c2c(Oc3c(F)cc(Nc4cc(Cl)nc(N)n4)cc3F)ccnc21 | cell-free assay | competition with immobilised ligand | 0.1 µM | 100
c1cncc(-c2cccc(Nc3nccc(NC4CCCCC4)n3)c2)c1 | binding | competition with immobilised ligand | 10 µM | 83
Cc1cnc(Nc2ccc(C(=O)N3CCC(N4CCCC4)CC3)cc2)nc1-c1cc2ccccc2s1 | binding | competition with immobilised ligand | 1 µM | 70
C[C@@H]1CCN(c2nccc(-c3cnn4ncccc34)n2)C1 | binding | – | 1 µM | 100
O=C(NS(=O)(=O)c1ccc(NCC2CCOCC2)c([N+](=O)[O-])c1)c1ccc(N2CCN(Cc3ccc(C(F)(F)F)cc3-c3ccc(Cl)cc3)CC2)cc1Oc1cnc2[nH]ccc2c1 | cell-free assay | competition with immobilised ligand | 1 µM | 93
